Activity calls are given as the source filed them. The rule behind the calls is not given here. Numbered stars: 1 amine (or outer) side, 2 acyl side, 3 side chain; on linkers, the order of the positions; unused ones are H or OH. Square brackets hold non-standard residues; d marks the D form. Peptide text beside a SMILES is read from it. * marks the point of attachment. NH(1S,2S-2-CONH2-cPent) = NC(=O)[C@H]1CCC[C@@H]1N*; ACPC(1S,2S) = N[C@H]1CCC[C@@H]1C(=O)*; X1 = O=C([C@H]1CCC[C@@H]1N[*:1])[*:2]; X2 = O=C([C@H]1CNC[C@@H]1N[*:1])[*:2]; hArg = N=C(N)NCCCC[C@H](N)C(=O)O; Aib = CC(C)(N)C(=O)O
Key:
[1] = biological target: T1, Parathyroid hormone/parathyroid hormone-related peptide receptor (Homo sapiens) (UniProt Q03431); test: Agonist activity at extracellular domain truncate human PTH1 receptor expressed in GD5 cells assessed as induction of cAMP after 12 to 20 mins by luciferase reporter gene assay; type: functional, cell-based
T1 sequence (whole entry): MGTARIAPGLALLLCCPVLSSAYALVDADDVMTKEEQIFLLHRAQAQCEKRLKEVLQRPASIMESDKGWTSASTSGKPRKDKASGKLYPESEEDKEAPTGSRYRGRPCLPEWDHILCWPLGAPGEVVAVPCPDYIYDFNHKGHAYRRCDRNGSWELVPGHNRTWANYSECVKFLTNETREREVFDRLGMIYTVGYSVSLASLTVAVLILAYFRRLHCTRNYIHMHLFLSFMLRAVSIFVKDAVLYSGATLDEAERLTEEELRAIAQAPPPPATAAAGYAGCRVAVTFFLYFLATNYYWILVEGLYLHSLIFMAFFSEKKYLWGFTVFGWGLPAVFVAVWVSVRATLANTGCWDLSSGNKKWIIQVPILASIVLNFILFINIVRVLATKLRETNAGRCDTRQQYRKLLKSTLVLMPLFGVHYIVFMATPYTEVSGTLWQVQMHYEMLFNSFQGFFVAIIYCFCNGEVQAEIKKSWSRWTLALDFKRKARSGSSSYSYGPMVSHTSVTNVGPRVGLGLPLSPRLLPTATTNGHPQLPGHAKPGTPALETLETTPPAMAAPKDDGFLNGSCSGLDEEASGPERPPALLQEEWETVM
Outline: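 HEK293-derived lines stably expressing Glosensor cAMP reporter plus full-length human PTHR1 (GP2.3) or ECD-truncated PTHR1 (GD5). Confluent monolayers preincubated at room temperature in CO2-independent medium with 0.5 mM D-luciferin until baseline stable (30 min), then varied agonist concentrations added. Maximal luminescence (12−20 min) used for sigmoidal variable-slope fits.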

[2] = Drug metabolism in Sprague-Dawley rat kidney homogenates assessed as protease mediated-drug degradation at 12 uM up to 5 mins by MALDI-TOF-MS analysis; type: ADME, tissue-based; details: tissue homogenate
Outline: (§1)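 Perfused female Sprague-Dawley kidney homogenate in 50 mM Tris-HCl pH 7.4, diluted to 2.5 mg protein/mL. Peptide spiked at 50 μg/mL (~12 μM) and incubated at 37 °C. Timed samples quenched with equal volume 1% TFA, centrifuged, dried, reconstituted in 0.1% formic acid, mixed with DHB matrix. Fragments identified by MALDI-TOF MS.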

[3] = Drug metabolism in Sprague-Dawley rat kidney homogenates assessed as protease mediated-drug degradation at 12 uM up to 15 mins by MALDI-TOF-MS analysis; type: ADME, tissue-based; details: tissue homogenate; outline: as §1
[4] = Drug metabolism in Sprague-Dawley rat kidney homogenates assessed as protease-mediated metabolite formation at 12 uM after 5 mins by MALDI-TOF-MS analysis; type: ADME, tissue-based; details: tissue homogenate; outline: as §1
[5] = Stability in simulated gastric fluid assessed as pig pepsin-mediated proteolysis at 40 uM after 5 secs by RP-HPLC analysis; type: ADME, Sus scrofa; details: isolated protein, 5 s
Outline: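 Proteolysis quenched by transfer into 10× PBS, pH 7.4, giving 40 μM peptide. Analysed by analytical C18 RP-HPLC, 10–60% acetonitrile/0.1% TFA over 50 min. Intact peptide quantified by integrating its peak. Duplicate reactions run concurrently, standard deviation.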

[6] = biological target: T1, Parathyroid hormone/parathyroid hormone-related peptide receptor (Homo sapiens); test: Agonist activity at human PTH1 receptor expressed in human GP2.3 cells assessed as induction of cAMP at 0.1 to 100 nM preincubated with SGF for 5 secs followed by compound transfer to GP2.3 cells by luciferase reporter gene assay; type: functional, cell-based
Outline: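 Quenched at set times with 10× PBS, diluted into CO2-independent medium, serially 1:10, then added to confluent GP2.3 cells (HEK293, hPTHR1 plus Glosensor cAMP reporter) preloaded 30 min with 0.5 mM D-luciferin. Final 100–0.1 nM. Luminescence read; two technical replicates; variable-slope sigmoidal fit.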

[7] = biological target: T1, Parathyroid hormone/parathyroid hormone-related peptide receptor (Homo sapiens); test: Agonist activity at human PTH1 receptor expressed in human GP2.3 cells assessed as induction of cAMP at 0.1 to 100 nM preincubated with SIF for 10 mins followed by compound transfer to GP2.3 cells by luciferase reporter gene assay; type: functional, cell-based
Outline: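 Simulated intestinal fluid containing pancreatin, pH 6.8, prepared fresh and kept at 37 °C. Peptide incubated in it as for gastric fluid. Quenched 1:1 with 50% acetonitrile/1% TFA. Quenched samples serially diluted in CO2-independent medium and applied to luciferin-preloaded GP2.3 cells at 100−0.1 nM final. Luminescence read. Two technical replicates.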

[8] = tested on: Mus musculus; test: In vivo induction of excessive bloodstream calcium concentration in CD1 mouse at 20 nmol/kg, sc after 2 hrs by Ca2+/pH analyzer; type: organism-based
Outline: (§2)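 Female CD1 mice (9−12 weeks), n = 5, given 20 nmol/kg subcutaneously in 10 mM citrate/150 mM NaCl/0.05% Tween-80, pH 5.0. Tail vein blood taken before and at times after dosing. Ca2+ measured by Ca2+/pH analyzer. One-way ANOVA with Dunnett's test vs vehicle. Mean ± SEM.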

[9] = biological target: T1, Parathyroid hormone/parathyroid hormone-related peptide receptor (Homo sapiens); test: Displacement of [125I]-PTH(1 to 34 residues) from R0 state of human PTHR1 expressed in African green monkey COS7 cell membranes incubated for >1 hr in presence of GTPgammaS by gamma radiation method
[10] = Half life in Sprague-Dawley rat kidney homogenates at 12 uM by HPLC-MS analysis; type: ADME, tissue-based
Outline: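 Kidney homogenate (2.5 mg protein/mL, pH 7.4 Tris) spiked with peptide at 50 μg/mL (~12 μM), 37 °C, sampled 0−120 min. […] C18 UHPLC–Orbitrap MS quantified via y32 ion area ratio against calibration standards. Exponential decay fit, mean ± SD of two replicates.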

[11] = biological target: T1, Parathyroid hormone/parathyroid hormone-related peptide receptor (Homo sapiens); test: Agonist activity at human PTH1 receptor expressed in human GP2.3 cells assessed as induction of cAMP at 0.1 to 100 nM preincubated with protease activity quenched SGF up to 4 hrs followed by compound transfer to GP2.3 cells by luciferase reporter gene assay; type: functional, cell-based
Outline: (§3)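 Control samples: simulated gastric fluid neutralized with 10× PBS, or intestinal fluid mixed with acetonitrile/TFA quench solution, before adding peptide. Gastric controls held up to 4 h. Then diluted and tested on luciferin-loaded GP2.3 cells at 100−0.1 nM final, alongside freshly prepared peptide.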

[12] = biological target: T1, Parathyroid hormone/parathyroid hormone-related peptide receptor (Homo sapiens); test: Agonist activity at human PTH1 receptor expressed in human GP2.3 cells assessed as induction of cAMP at 0.1 to 100 nM preincubated with protease activity quenched SIF followed by compound transfer to GP2.3 cells by luciferase reporter gene assay; type: functional, cell-based; outline: as §3
[13] = biological target: T2, Parathyroid hormone/parathyroid hormone-related peptide receptor (Homo sapiens, UniProt Q03431); test: Agonist activity at human PTH1 receptor expressed in human GP2.3 cells assessed as induction of cAMP after 12 to 20 mins by luciferase reporter gene assay; type: functional, cell-based; details: read-out: EC50
T2 sequence (Q03431 whole entry): T1 sequence (whole entry)

[14] = biological target: T1, Parathyroid hormone/parathyroid hormone-related peptide receptor (Homo sapiens); test: Agonist activity at human PTH1 receptor expressed in human GP2.3 cells assessed as induction of cAMP after 12 to 20 mins by luciferase reporter gene assay relative to PTH(1 to 34 residues)-NH2; type: functional, cell-based
[15] = Drug metabolism in Sprague-Dawley rat kidney homogenates assessed as protease-mediated metabolite formation at 12 uM after 4 hrs by MALDI-TOF-MS analysis; type: ADME, tissue-based; details: tissue homogenate; outline: as §1
[16] = biological target: T1, Parathyroid hormone/parathyroid hormone-related peptide receptor (Homo sapiens); test: Agonist activity at human PTH1 receptor expressed in human GP2.3 cells assessed as induction of cAMP at 12 uM preincubated with Sprague-Dawley rat kidney homogenates for 60 mins followed by compound transfer to GP2.3 cells measured after 12 to 20 mins by luciferase reporter gene assay; type: functional, cell-based
Outline: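 Female Sprague-Dawley rat kidney homogenate (50 mM Tris-HCl pH 7.4, 2000g supernatant). 1 mM peptide stock diluted 1:85 (~12 μM), incubated at indicated times. Quenched 1:1 with acetonitrile/TFA solution, diluted to 1000−1 nM, and added 1:10 to GP2.3 cells preincubated 30 min with 0.5 mM D-luciferin. Sigmoidal variable-slope fit. Two replicates.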

[17] = tested on: pepsin; test: Stability in simulated gastric fluid assessed as pig pepsin-mediated proteolysis by measuring half life at 40 uM by RP-HPLC analysis; type: ADME, Sus scrofa; details: simulated gastric fluid with pig pepsin
Outline: (§4)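 Peptide at 200 μM (from 1 mM stock in 10 mM acetic acid) incubated at 37 °C in fresh SGF (NaCl, porcine pepsin, HCl, pH ~1.2). Quenched by 10× PBS to neutral pH (40 μM). Duplicate reactions. Intact peptide measured by RP-HPLC peak area. For bioactivity, samples diluted into CO2-independent medium and added to luciferin-loaded GP2.3 cells at 100 nM−0.1 nM final.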

[18] = biological target: T1, Parathyroid hormone/parathyroid hormone-related peptide receptor (Homo sapiens); test: Agonist activity at human PTH1 receptor expressed in human GP2.3 cells assessed as induction of cAMP at 0.1 to 100 nM preincubated with SGF for 4 hrs followed by compound transfer to GP2.3 cells by luciferase reporter gene assay; type: functional, cell-based; outline: as §4
[19] = tested on: Mus musculus; test: In vivo induction of excessive bloodstream calcium concentration in CD1 mouse at 20 nmol/kg, sc up to 2 hrs by Ca2+/pH analyzer; type: organism-based; outline: as §2
[20] = tested on: Blood; test: Drug level in CD1 mouse blood at 20 nmol/kg, sc measured up to 2 hrs; type: ADME, organism-based; details: in vivo
Outline: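 Female CD1 mice, n = 5, 20 nmol/kg subcutaneously in citrate/NaCl/Tween-80 vehicle, pH 5.0. 2 μL serum from timed bleeds, mixed with CO2-independent medium, added to GP2.3 cells. Luminescence converted to peptide concentration via a standard curve.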

CC[C@H](C)[C@H](NC(=O)[C@H](CCC(=O)O)NC(=O)[C@H](CO)NC(=O)[C@@H](NC(=O)[C@@H](N)CO)C(C)C)C(=O)N[C@@H](CCC(N)=O)C(=O)N[C@@H](CC(C)C)C(=O)N[C@@H](CCSC)C(=O)N[C@@H](Cc1cnc[nH]1)C(=O)N[C@@H](CC(N)=O)C(=O)N[C@@H](CC(C)C)C(=O)NCC(=O)N[C@@H](CCCCN)C(=O)N[C@@H](Cc1cnc[nH]1)C(=O)N[C@@H](CC(C)C)C(=O)N[C@@H](CC(N)=O)C(=O)N[C@@H](CO)C(=O)N[C@@H](CCSC)C(=O)N[C@@H](CCC(=O)O)C(=O)N[C@@H](CCCNC(=N)N)C(=O)N[C@H](C(=O)N[C@@H](CCC(=O)O)C(=O)N[C@@H](Cc1c[nH]c2ccccc12)C(=O)N[C@@H](CC(C)C)C(=O)N[C@@H](CCCNC(=N)N)C(=O)N[C@@H](CCCCN)C(=O)N[C@@H](CCCCN)C(=O)N[C@@H](CC(C)C)C(=O)N[C@@H](CCC(N)=O)C(=O)N[C@@H](CC(=O)O)C(=O)N[C@H](C(=O)N[C@@H](Cc1cnc[nH]1)C(=O)N[C@@H](CC(N)=O)C(=O)N[C@@H](Cc1ccccc1)C(N)=O)C(C)C)C(C)C
Activity [1]: Active | Drug metabolism [2]: Metabolite_Detected | Drug metabolism [3]: Metabolite_Detected | Drug metabolism [4]: Metabolite_Detected | Stability [5]: Unstable | Activity [6]: inactive | Activity [7]: inactive | Activity [8]: Non-Toxic | inhibition [9]: Active | half-life at 12 µM [10]: 1.9 min | Activity [11]: Active | Activity [12]: Active

CSCC[C@H](NC(=O)[C@H]1CCC[C@@H]1NC(=O)[C@H](CCC(N)=O)NC(=O)[C@H]1CCC[C@@H]1NC(=O)[C@H](CCC(=O)O)NC(=O)C(C)(C)NC(=O)[C@@H](NC(=O)[C@H]1CCC[C@@H]1N)C(C)C)C(=O)N[C@@H](Cc1cnc[nH]1)C(=O)N[C@@H](CCC(N)=O)C(=O)N[C@@H](CCCCNC(=N)N)C(=O)N[C@@H](C)C(=O)N[C@@H](CCCCN)C(=O)N[C@H]1CCC[C@@H]1C(=O)N[C@@H](CC(C)C)C(=O)N[C@@H](CC(N)=O)C(=O)N[C@@H](CO)C(=O)N[C@H]1CCC[C@@H]1C(=O)N[C@@H](CCCNC(=N)N)C(=O)N[C@@H](CCCNC(=N)N)C(=O)N[C@H](C(=O)N[C@H]1CNC[C@@H]1C(=O)N[C@@H](Cc1c[nH]c2ccccc12)C(=O)N[C@@H](CC(C)C)C(=O)N[C@@H](CCCNC(=N)N)C(=O)N[C@H]1CNC[C@@H]1C(=O)N[C@@H](CCCCN)C(=O)N[C@@H](CC(C)C)C(=O)N[C@@H](CCC(N)=O)C(=O)N[C@H]1CCC[C@@H]1C(=O)N[C@H](C(=O)N[C@@H](Cc1cnc[nH]1)C(=O)N[C@@H](CC(N)=O)C(=O)N[C@H]1CCC[C@@H]1C(N)=O)C(C)C)C(C)C ({ACPC(1S,2S)}-V[Aib]E[X1]Q[X1]MHQ[hArg]AK[X1]LNS[X1]RRV[X2]WLR[X2]KLQ[X1]VHN-{NH(1S,2S-2-CONH2-cPent)})
EC50 [13]: 0.48 to 0.78 nM | fold change (FC) [14]: 7.1 to 9.5 | Drug metabolism [15]: Metabolite_Notdetected | Activity [16]: Active | half-life at 40 µM [17]: 240 min | Activity [18]: Active | Activity [7]: Active | Activity [19]: Toxic | Activity [8]: Non-Toxic | Drug uptake [20]: Not Active | inhibition [9]: Active | half-life at 12 µM [10]: 31 min | Activity [11]: Active | Activity [12]: Active

— ChEMBL document CHEMBL4024754, “Development of Potent, Protease-Resistant Agonists of the Parathyroid Hormone Receptor with Broad β Residue Distribution” (J Med Chem, 2017)
